# Only some compounds are listed: those with a hit (about 1.5% of all), similar ones and a draw of the others.
# ABCG2 block: ABCG2 efflux pump inhibitors, primary screen, multiplex with ABCB1, IgMXP3 cells, flow cytometry; Broad substrate specificity ATP-binding cassette transporter ABCG2 (Homo sapiens), Q9UNQ0; JC-1 efflux; inhibition, % at 6.6 µM; 0.1% of 190,000 active; AID 1325, 2008;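 active means inhibition above 80%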;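 further: 0% = DMSO and 100% = nicardipine control wells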
#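 Incubation: cells with compound and JC-1, 10 min at 25 °C, rotating, no wash / Test system: IgMXP3 (ABCG2) plus far-red-tagged CCRF-Adr (ABCB1) cells / Compound dosing: one concentration, 6.6 µM final / Also added: JC-1 fluorescent substrate / Evaluation: efflux inhibition in percent versus controls / Detection: flow cytometry, 530 nm JC-1 signal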
# EP2 antag: human EP2 receptor antagonists, primary screen, TR-FRET cAMP, C6 glioma cells; AID 1422, 2008; Prostaglandin E2 receptor EP2 subtype (Homo sapiens), P43116; 0.52% of 260,000 active; C6 glioma cells expressing human EP2; cells stimulated with saturating PGE2; inhibition, % at 25 µM;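 active means percent inhibition above 40 after rounding to a whole number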;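 further: rat C6 glioma host cells with rolipram phosphodiesterase inhibitor present; the protocol text gives 20 µM as final concentration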
# Target sequence (P43116 whole entry, looked up): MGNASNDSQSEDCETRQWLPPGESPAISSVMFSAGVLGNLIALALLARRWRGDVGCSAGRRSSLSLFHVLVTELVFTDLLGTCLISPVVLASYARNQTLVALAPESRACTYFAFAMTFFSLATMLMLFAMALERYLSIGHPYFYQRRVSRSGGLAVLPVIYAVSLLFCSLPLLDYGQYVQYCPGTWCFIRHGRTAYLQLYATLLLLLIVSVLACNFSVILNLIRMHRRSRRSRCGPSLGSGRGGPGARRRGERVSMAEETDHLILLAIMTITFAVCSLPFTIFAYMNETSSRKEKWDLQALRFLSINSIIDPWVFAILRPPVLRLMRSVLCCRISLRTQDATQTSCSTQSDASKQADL
# EP2 modulator: EP2 receptor modulators, cAMP readout, primary screen, cell-based, HTRF cAMP, PGE2 stimulation. Prostaglandin E2 receptor EP2 subtype (Homo sapiens), P43116. EP2-expressing cells, cAMP HTRF FRET, PGE2 co-stimulation. induction, % at 25 µM. 0.83% of 260,000 active;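 active means compounds whose cAMP rise, as percent of the full-agonist control response, exceeds 60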;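 further: rat C6 glioma line stably carrying human EP2 under a CMV promoter; the protocol text gives 20 µM as final concentration; 100% = response of wells given 1 µM PGE2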
# ABCB1 block: ABCB1 efflux pump inhibitors, primary screen, cell-based, multiplex, flow cytometry, ABCG2 counter-screen. ATP-dependent translocase ABCB1 (Homo sapiens), P08183. CCRF-Adr cells, JC-1 efflux. inhibition, % at 6.6 µM. 0.067% of 190,000 active; in the data active means inhibition above about 40%;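 further: 0% = vehicle and 100% = reference inhibitor; higher value means more JC-1 retained so stronger ABCB1 efflux block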
# RBBP9 inh: human RBBP9 inhibitors, primary screen, biochemical, fluorescence polarization, FP-Rh probe, HTS | Serine hydrolase RBBP9 (Homo sapiens), O75884 | recombinant RBBP9 | inhibition, % at 7.94 µM | 0.2% of 220,000 active;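 active means inhibition above the campaign mean of all tested compounds plus 3 SD, cut at about 14% in these data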;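 further: plate controls were DMSO wells with RBBP9 for no effect and wells lacking RBBP9 protein for full effect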
# Target sequence (O75884 whole entry, looked up): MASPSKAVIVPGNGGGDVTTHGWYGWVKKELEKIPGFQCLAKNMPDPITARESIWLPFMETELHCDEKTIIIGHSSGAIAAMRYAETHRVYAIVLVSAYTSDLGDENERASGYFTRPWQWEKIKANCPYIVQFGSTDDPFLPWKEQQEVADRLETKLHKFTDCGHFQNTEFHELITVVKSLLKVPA
#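 system = RBBP9 protein | input = RBBP9 at 2.5 µM in dispensed solution, before mixing | measured by = fluorescence polarization (mP), excitation 525 nm, emission 598 nm | incubation = enzyme-compound preincubation 30 min, then probe labeling 45 min, 25 °C | buffer or medium = Tris-NaCl-Pluronic buffer, pH 8.0 | compound = single dose 7.94 µM | also added = FP-Rh probe, 375 nM dispensing solution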
# Numbers without * were called inactive; . = not tested or not shown.
SMILES,ABCG2 block,EP2 antag,EP2 modulator,ABCB1 block,RBBP9 inh
O=C(O)C[C@H]1OCC=C2CN3CC[C@]45C6=CC(=O)C(=O)C([N+](=O)[O-])=C6N[C@H]4[C@H]1[C@H]2C[C@H]35,.,41*,-9,.,.
CC1C[C@H]2CC(=O)[C@H]3CCCN4CCC[C@H]2[C@]34C1 (stereo not given in full),.,15,10,.,.
CCOc1ccc(-n2c(/C=C/c3ccc([N+](=O)[O-])o3)nc3ccccc3c2=O)cc1,.,6,-26,.,.
CC(=O)[O][Hg][c]1ccccc1,.,113*,-40,.,.
Nc1nc(N)c(N=Nc2ccc([As](=O)(O)O)c(O)c2)c(N)n1,.,36,5,.,.
CCOc1ccc(O)c(CN2C3CCC2CC(O)(c2ccccc2F)C3)c1 (stereo not given),.,3,43,.,.
NC(=O)c1c([N+](=O)[O-])no[n+]1[O-],.,119*,-102,.,.
C[C@]12CC[C@H](O)C[C@@H]1CC[C@H]1[C@H]2CC[C@@]2(C)[C@H](C3=CC(=O)OC3)[C@H](O)C[C@]12O,.,43*,4,.,.
Cc1ccc2scc(CC(=O)N(CCN(C)C)C3CCN(C)CC3)c2c1,.,10,-53,.,.
Cc1nc(CC(=O)N(CCN(C)C)Cc2ccc(F)cc2)cs1,.,7,14,.,.
O.O.[NH-]C1(C(=O)O)CCCC1.[NH-]C1(C(=O)O)CCCC1.[Ni+2],.,47*,26,.,.
CN(CCN1CCCCC1)C(=O)Cc1csc(-c2ccccc2F)n1,.,3,-46,.,.
Cc1ccc(NC(=[OH+])c2cc3ccccc3cc2O)c(C)c1.Cc1ccc(NC(=[OH+])c2cc3ccccc3cc2O)c(C)c1.[Ni],.,43*,-6,.,.
CCCCCCOC(=O)c1ccccc1N,1,8,64*,0,-9
O=S(=O)(O)/C(=C\c1ccccc1)c1ccccc1 (tested in a mixture with another compound),.,46*,26,.,.
CCC(CC)N1CCN(Cc2ccc(OC)c(OC)c2)CC1,.,16,-6,.,.
COCCNC(=O)CN1C2CCC1CC(O)(c1ccccn1)C2 (stereo not given),.,.,-12,.,.
CCC(C)C(=O)O[C@@H]1C[C@@]2(C)[C@H](c3ccoc3)OC(=O)CC23OC2(C)O[C@]14[C@]1(C)[C@@H](CC(=O)OC)C5(C)CC1(O)[C@](O)(C5OC(=O)C1(C)OC1C)[C@@H](OC(C)=O)[C@]34O2 (stereo not given in full),.,10,4,.,.
CNC(C(=O)c1ccccc1)C(OC)c1ccccc1 (stereo not given),1,11,18,1,-2
NCC(=O)c1ccccc1,.,10,26,.,.
CN(C)c1ccc(/C=C/C=C/c2sc3ccccc3[n+]2C)cc1,.,46*,-77,.,-45
O=[As](O)(O)c1ccc(N=Nc2ccc(O)cc2)cc1,.,2,-21,.,-1
CCn1nc(CC(=O)N(CCN(C)C)C2CCN(C)CC2)c2ccccc2c1=O,.,-2,-55,.,.
CC1=C(O)C(=O)C=C2C1=CC=C1[C@@]2(C)CC[C@@]2(C)[C@@H]3C[C@](C)(C(=O)O)CC[C@]3(C)CC[C@]12C,.,110*,-41,.,.
NC(=O)c1cc([N+](=O)[O-])cc([N+](=O)[O-])c1,.,12,-16,.,.
SMILES,ABCG2 block,EP2 antag,EP2 modulator,ABCB1 block,RBBP9 inh
O=C(O)CN1CCN(CC(=O)O)CC(=O)[O][Hg][O]C(=O)C1,.,103*,-25,.,.
CNCCc1ccc(O)c(O)c1,.,13,71*,.,.
CCCCCCCCCCCCCCCC[n+]1ccccc1,.,69*,-44,.,.
CCCSc1ncc(CN2C3CCC2CC(O)(c2nccn2C)C3)cn1 (stereo not given),.,2,5,.,.
Cc1ccc(OP(=O)(Oc2ccc(C)cc2)N2C=Cc3ccccc3[C@H]2C#N)cc1,.,42*,36,.,.
Cc1ccc(C2=CCN(CC(=O)Nc3ncc(C)s3)CC2)o1,.,8,-109,.,.
Nc1cc[c]([Hg])cc1.Nc1nc2c(ncn2[C@H]2O[C@H](CO)[C@@H](O)[C@@H]2O)c(=[SH+])[nH]1,.,104*,-43,.,.
c1cncc(C2NCCc3ccccc32)c1 (stereo not given),.,8,-13,.,.
ClCC[N+]12CC[N+](CCCl)(CC1)C2 (tested in a mixture with another compound),.,46*,13,.,.
COCCc1ncc(CN2C3CCC2CC(O)(c2cccc(F)c2)C3)cn1 (stereo not given),.,5,-28,.,.
Clc1ccc(Cl)c2c1NC(c1cccnc1)C1CC=CC21 (stereo not given),.,7,87*,.,.
O=C1CN=C(c2ccc(Br)cc2)c2c(sc3c2CCCC3)N1CCN1CCOCC1,.,10,31,.,.
C/C(N[O-])=C(\C)[N+]([O-])=[Rh][Cl].CC(=N\[O-])/C(C)=N/[O-].c1ccc([PH+](c2ccccc2)c2ccccc2)cc1,.,41*,26,.,.
CC(C)c1ccc(N2C(=O)NC(=O)/C(=C\C=C\c3ccco3)C2=O)cc1,-3,100*,-76,0,-15
Cc1ccc(C2(c3ccc(C)c(O)c3C)CCN(C)CC2)c(C)c1O,.,112*,-45,.,.
CC(C)OP(=O)(OC(C)C)C(O)c1ccccc1F (stereo not given),2,50*,2,1,-7
O=C1NC(=O)N(Cc2ccccc2)C(=O)/C1=C/C=C/c1ccco1,.,106*,-56,.,-6
CC1CC[C@]2(NC1)O[C@H]1CC3C4CC[C@H]5C[C@@H](O)CC[C@]5(C)C4CC[C@]3(C)[C@H]1[C@@H]2C (stereo not given in full),.,17,12,.,.
CN(C)CCN(C(=O)Cc1csc(Nc2ccccc2F)n1)C1CCN(C)CC1,.,4,-39,.,.
CC(Cc1ccc(O)cc1)NCC(O)c1cc(O)cc(O)c1 (stereo not given),.,7,82*,.,.
Cc1ccc(S(=O)(=O)N[C@@H](CCCCN)C(=O)CCl)cc1,.,17,66*,.,.
CC(C)OP(=O)(OC(C)C)C(O)c1ccc(Br)cc1 (stereo not given),0,1,16,0,-2
CC1(C)CCC(C)(C)c2c1ccc(O)c2Cc1c(O)ccc2c1C(C)(C)CCC2(C)C,.,45*,23,.,.
CC(=O)OC1CC[C@@]2(C)C(CCC3C2CC[C@]2(C)C(C4=CC(=O)OC4)C(OC(C)=O)CC32O)C1 (stereo not given in full),.,10,-4,.,.
